# Source: PubChem BioAssay
# Glyco luc inh: N-linked glycosylation inhibition. AID 588692. D54 ERlucT glycosylation luciferase reporter, 24 h; percent of 100 nM tunicamycin response. reporter increase, % at 12.5 µM. 0.23% of 360,000 active;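 active = mean luciferase reporter signal, scaled so untreated is 0 and the glycosylation-blocking control 100, at or above a set limit in every replicate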;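 note: luciferase carries N-glycosylation sites so blocking glycosylation raises the light; 0% = median of neutral control wells and 100% = median of 100 nM tunicamycin wells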
# MsrA inhibitor: inhibitors of bovine MsrA; purified bovine MsrA, absorbance read-out; inhibition, % at 15.5 µM; 0.75% of 360,000 active; AID 651718; in the data active = inhibition above about 4.5%;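 note: 0% = vehicle wells with enzyme and 100% = reference inhibitor wells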
# UCH37 DUB inh: human UCH37 deubiquitinating enzyme inhibition | Q9Y5K5 | purified proteasome/UCH37, Ub-AMC cleavage fluorescence | inhibition, % (test concentration not listed) | 0.33% of 330,000 active | AID 588478;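 active = mean inhibition over replicate wells above about 20%, limit read from the data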;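 note: 0% = compound-free wells with enzyme and 100% = wells lacking proteasome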
# Target sequence (Q9Y5K5 whole entry, looked up): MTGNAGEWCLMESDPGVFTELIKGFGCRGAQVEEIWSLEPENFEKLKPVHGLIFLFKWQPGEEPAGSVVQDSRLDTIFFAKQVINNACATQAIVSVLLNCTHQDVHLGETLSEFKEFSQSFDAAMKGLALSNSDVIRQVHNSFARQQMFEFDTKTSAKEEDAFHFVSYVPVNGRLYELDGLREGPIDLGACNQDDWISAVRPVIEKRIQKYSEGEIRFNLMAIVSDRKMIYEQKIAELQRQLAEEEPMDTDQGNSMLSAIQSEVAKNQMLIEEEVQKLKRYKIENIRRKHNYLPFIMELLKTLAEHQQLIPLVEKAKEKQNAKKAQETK
#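 Signal – fluorescence, ex 355 nm, em 460 nm · System – Proteasome-bound UCH37 · Input – 0.15 nM proteasome as dispensed · Timing – 30 min preincubation with enzyme, 25 min cleavage at room temperature · Read-out basis – percent inhibition of cleavage signal versus uninhibited and no-proteasome wells · Medium – Tris-HCl pH 7.4 with ATP-MgCl2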
# MsrA act: activators of bovine methionine sulfoxide reductase A; AID 602163; purified bovine MsrA, absorbance read-out; 0.3% of 360,000 active; activation, % at 10.6 µM; in the data active = activation above about 7.5%;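 note: 0% = vehicle and 100% = reference activator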
# aDG glyco act: increases alpha dystroglycan glycosylation; Pro5-aDG cells, alpha-DG glycosylation AlphaScreen (IIH6); 0% Pro5, 100% B10-LARGE cell signal; activation, % at 10 µM; 0.22% of 360,000 active; AID 624168;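 active = activation of at least 8% versus controls, or a plate z-score of at least 8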;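 note: Pro5 are CHO cells carrying HIG-tagged alpha-DG that lacks glycosylation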
# Vif inh: HIV Vif inhibition. 0.35% of 340,000 active. inhibition, % at 7.49 µM. HEK293T cells, Vif self-association by quenched fluorescence, imaging, 24 h; in the data active = inhibition above about 50%, passing the limit was not always enough
# Numbers without * were called inactive; i = inactive; / = no result shown. Only some compounds are listed: those with a hit (about 1.9% of all), similar ones and a draw of the others.
SMILES,Glyco luc inh,MsrA inhibitor,UCH37 DUB inh,MsrA act,aDG glyco act,Vif inh
COc1cc(C(C)=NNC(=O)Cc2c(C)[nH][nH]c2=O)ccc1O,/,/,-1,/,/,/
COC(=O)c1c(NC(=O)c2cccs2)sc2c1CCC(C)C2 (stereo unspecified),1,0,-1,8.3*,0,12
O=C(Nc1ccc(N2CCOCC2)c(Cl)c1)c1cc2ccccc2o1,-6,/,-6,-2,0,92*
O=C(/C=C/c1ccncc1)c1ccc2c(c1)OCCO2,70*,0,3,-8,0,2
COC(=O)C(C)n1cnc2c(cnn2-c2ccc(Cl)cc2)c1=O (stereo unspecified),-2,0,30*,-1,1,-7
COc1ccccc1-c1nc(S(=O)(=O)c2ccc(Cl)cc2)c(N(C)C)o1,4,0,2,-2,0,53*
O=C(NN=Cc1cccc(O)c1)NN=Cc1cccc(O)c1,/,/,4,/,/,/
CCn1c2ccccc2c2cc(C=Nn3c(-c4cc(C)[nH]n4)n[nH]c3=S)ccc21,/,/,2,/,/,/
CCN1/C(=C/c2sc(-c3ccccc3C)c[n+]2C)Sc2ccccc21,36*,0,4,-1,1,-16
CCOC(=O)c1sc2ncn(N=CN(C)C)c(=O)c2c1C,/,/,-15,/,/,/
O=C1/C(=C\c2ccc(O)c(O)c2)N=C2CCCCCN12,-4,2,15,-10,0,-13
O=C(NN=Cc1ccco1)c1ccc2nc[nH]c2c1,/,/,6,/,/,/
COc1ccc2cc(-c3ccccc3)c(=O)oc2c1,-13,2,i,-4,0,2
O=C(NCC1CC1)NC(=O)c1c(F)cccc1Cl,2,1,3,-2,0,50*
CN(Cc1c(C(=O)NN=Cc2cc(F)ccc2F)nnn1-c1nonc1N)C1CCCCC1,/,/,16,/,/,/
O=C(NC1CC1)c1sc2ccccc2c1Cl,2,0,4,0,0,10
COc1ccc(OC)c(N(CC(=O)NCc2ccccc2)S(=O)(=O)c2ccc(OC)c(OC)c2)c1,-2,0,4,-2,0,-2
COc1cc(C)cc(C(=O)C=Cc2ccccc2)c1O,31*,1,-2,-5,0,-13
O=C1/C(=C/c2cccnc2)N=C2CCCCCN12,1,4.6*,7,-4,0,-2
COc1cc2[nH]c(=O)n(CCCC(=O)NC3CCCCC3)c(=O)c2cc1OC,0,/,-16,0,0,55*
CC(C)(C)c1ccc(C(=O)NNC(=O)c2cccc(Br)c2)cc1,203*,1,3,-2,0,3
Nc1nc(CN2CCN(Cc3ccccc3)CC2)nc(Nc2ccc3c(c2)OCCO3)n1,47*,-1,5,0,0,-4
CCOC(=O)c1cc2ccc(OC)cc2oc1=O,-2,4.6*,i,-6,0,-1
CC(=O)Nc1ccc(-c2ccnc3c2CC(C)(C(=O)NCCC(F)(F)F)O3)cc1 (stereo unspecified),3,0,/,-3,0,-5
O=C(/C=C/c1ccc([N+](=O)[O-])s1)N1CCCC1,18,1,12,0,6,3
SMILES,Glyco luc inh,MsrA inhibitor,UCH37 DUB inh,MsrA act,aDG glyco act,Vif inh
CCCCC[n+]1ccn(C2=C([O-])c3ccccc3C(=O)/C2=N\S(=O)(=O)c2ccc(Br)cc2)c1,-10,-1,7,-1,5.8*,-5
COc1ccc(/C=N/NC(=S)NC2CCS(=O)(=O)C2)cc1OC (stereo unspecified),3,6.0*,/,-6,0,-6
Brc1ccc(-c2nc(NN=Cc3cccnc3)c3ccccc3n2)cc1,/,/,-2,/,/,/
c1ccc2c(c1)nc(N1CCOCC1)c1nncn12,3,4.6*,4,-1,0,-5
N#Cc1c(-n2cccc2C=NO)sc2c1CCCC2,/,/,3,/,/,/
O=C(/C=C/c1ccco1)Nc1ccccn1,0,4,9,-7,0,11
O=C(Nc1nccs1)c1cccc(N2C(=O)C3C4C=CC(C4)C3C2=O)c1 (stereo unspecified),0,-1,29*,-7,0,4
C=C(C)CSc1nc2ncc(Cl)cc2[nH]1,0,0,2,-10,0,69*
O=C(OCC(=O)N1CCN(C(=O)COC(=O)c2ccccc2NCCO)CC1)c1ccccc1NCCO,-2,2,i,-2,0,-3
